Here are results for 21 molecules from ChEMBL document CHEMBL1124444, “Hydroxyacetophenone-derived antagonists of the peptidoleukotrienes” (1989).

The species entered for assay [1] is Cavia porcellus. As to the kind of experiment: Percent inhibition of the leukotriene E4 (LTE4)-induced contraction of guinea pig tracheal spirals at 5 uM concentration. Type of assay: functional. Particulars: Trachea. An outline of the steps:
(§1)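 Guinea pig tracheal spirals were split into paired sections in 10 mL baths of modified Krebs at 37 °C, gassed with 95% O₂/5% CO₂, under 2 g resting tension. After 60 min equilibration (washes every 15 min), reproducible contractions to 8 nM LTD₄ or 8 nM LTE₄ were obtained. Compound was added for 10 min, then agonist challenge repeated; percent inhibition is relative to the vehicle-treated paired section.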

The species entered for assay [2] is Cavia porcellus. As to the kind of experiment: Percent inhibition of the leukotriene E4 (LTE4)-induced contraction of guinea pig tracheal spirals at 10 uM concentration; NS means data was not statistically significant. Type of assay: functional. Particulars: Trachea. An outline of the steps:
as §1

For assay [3], the species on record is Cavia porcellus. Nature of the assay: Percent inhibition of the leukotriene E4 (LTE4)-induced contraction of guinea pig tracheal spirals at 50 uM concentration. Type of assay: functional. Particulars: Trachea. An outline of the steps:
as §1

The species named for assay [4] is Cavia porcellus. As to the kind of experiment: Percent inhibition of the leukotriene D4 (LTD4)-induced contraction of guinea pig tracheal spirals at 10 uM concentration; NS means data was not statistically significant. Type of assay: functional. Particulars: Trachea. An outline of the steps: as §1
The species entered for assay [5] is Cavia porcellus. Nature of the assay: Percent inhibition of the leukotriene D4 (LTD4)-induced contraction of guinea pig tracheal spirals at 100 uM concentration. Type of assay: functional. Particulars: Trachea. An outline of the steps:
as §1

In assay [6] the target is T1, Cysteinyl leukotriene receptor 1 (Cavia porcellus) (UniProt Q2NNR5).
T1 sequence (whole entry): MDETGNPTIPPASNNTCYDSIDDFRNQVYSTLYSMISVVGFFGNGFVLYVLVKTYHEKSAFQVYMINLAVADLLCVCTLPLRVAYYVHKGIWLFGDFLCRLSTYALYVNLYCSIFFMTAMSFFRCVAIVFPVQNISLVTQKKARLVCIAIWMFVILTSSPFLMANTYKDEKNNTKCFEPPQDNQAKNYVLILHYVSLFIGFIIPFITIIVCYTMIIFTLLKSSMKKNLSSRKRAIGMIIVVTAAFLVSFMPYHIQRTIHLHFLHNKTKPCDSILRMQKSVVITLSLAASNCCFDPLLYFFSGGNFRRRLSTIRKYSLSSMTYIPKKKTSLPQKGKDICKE
As to the kind of experiment: Dissociation constant (KB) […] was evaluated in vitro in isolated guinea pig tracheal strips.

Assay [7] concerns Cavia porcellus. Nature of the assay: Compound (50 mg/kg, intraperitoneally) was tested in spontaneously breathing, conscious guinea pigs challenged with aerosolized LTD4 (60-min pretreatment). Type of assay: functional.
For assay [8], the system named is Cavia porcellus. As to the kind of experiment: Compound (50 mg/kg, intraperitoneally) was tested in spontaneously breathing, conscious guinea pigs challenged with aerosolized LTD4 (30-min pretreatment). Type of assay: functional.
Assay [9] is filed under the species Cavia porcellus. Nature of the assay: Percent inhibition of the leukotriene D4 (LTD4)-induced contraction of guinea pig tracheal spirals at 4 uM concentration. Type of assay: functional. Particulars: Trachea. An outline of the steps:
as §1

Assay [10] is filed under the species Cavia porcellus. Nature of the assay: Percent inhibition of the leukotriene E4 (LTE4)-induced contraction of guinea pig tracheal spirals at 1 uM concentration. Particulars: Trachea.
Assay [11] is filed under the species Cavia porcellus. As to the kind of experiment: Inhibition of the leukotriene D4 (LTD4)-induced contraction of guinea pig tracheal spirals at 10 uM concentration. Type of assay: functional. Particulars: Trachea. An outline of the steps: as §1
The species named for assay [12] is Cavia porcellus. As to the kind of experiment: Percent inhibition of the leukotriene E4 (LTE4)-induced contraction of guinea pig tracheal spirals at 50 uM concentration; NS means data was not statistically significant. Type of assay: functional. Particulars: Trachea. An outline of the steps:
as §1

Assay [13] is filed under the species Cavia porcellus. As to the kind of experiment: Percent inhibition of the leukotriene E4 ([…])-induced contraction of guinea pig tracheal spirals at 1 uM concentration; NS means data was not statistically significant. Type of assay: functional. Particulars: Trachea. An outline of the steps:
as §1

The species entered for assay [14] is Cavia porcellus. Nature of the assay: Percent inhibition of the leukotriene E4 (LTE4)-induced contraction of guinea pig tracheal spirals at 10 uM concentration. Type of assay: functional. Particulars: Trachea. An outline of the steps:
as §1

Assay [15] is filed under the species Cavia porcellus. Nature of the assay: Percent inhibition of the leukotriene E4 (LTE4)-induced contraction of guinea pig tracheal spirals at 3.3 uM concentration. Particulars: Trachea.
The species entered for assay [16] is Cavia porcellus. As to the kind of experiment: Percent inhibition of the leukotriene E4 (LTE4)-induced contraction of guinea pig tracheal spirals at 1 uM concentration; NS means data was not statistically significant. Particulars: Trachea.
The species named for assay [17] is Cavia porcellus. Nature of the assay: Percent inhibition of the leukotriene E4 (LTE4)-induced contraction of guinea pig tracheal spirals at 10 uM concentration; NS means data was not statistically significant. Particulars: Trachea.
The species named for assay [18] is Cavia porcellus. As to the kind of experiment: Percent inhibition of the leukotriene D4 (LTD4)-induced contraction of guinea pig tracheal spirals at 50 uM concentration. Type of assay: functional. Particulars: Trachea. An outline of the steps:
as §1

The species entered for assay [19] is Cavia porcellus. As to the kind of experiment: Percent inhibition of the leukotriene E4 (LTE4)-induced contraction of guinea pig tracheal spirals at 50 uM concentration; NS means data was not statistically significant. Type of assay: functional. Particulars: Trachea. An outline of the steps: as §1
Assay [20] is filed under the species Cavia porcellus. As to the kind of experiment: Percent inhibition of the leukotriene D4 (LTD4)-induced contraction of guinea pig tracheal spirals at 50 uM concentration; NS means data was not statistically significant. Particulars: Trachea. Type of assay: functional. An outline of the steps: as §1
The species named for assay [21] is Cavia porcellus. As to the kind of experiment: Percent inhibition of the leukotriene D4 (LTD4)-induced contraction of guinea pig tracheal spirals at 4 uM concentration; NS means data was not statistically significant. Type of assay: functional. Particulars: Trachea. An outline of the steps: as §1
The species named for assay [22] is Cavia porcellus. Nature of the assay: Percent inhibition of the leukotriene D4 (LTD4)-induced contraction of guinea pig tracheal spirals at 10 uM concentration. Type of assay: functional. Particulars: Trachea. An outline of the steps: as §1

Take `COc1cc(C(=O)O)ccc1COc1ccc(C(C)=O)c(O)c1C=C(C)C`: the inhibition at 5 µM in [1] was determined as 69%.
`CCCc1c(OCc2ccc(C(=O)O)cc2OC)ccc(C(=O)N(C)C)c1O`: the inhibition entry in assay [2] was “Not statistically significant”. Moreover, the inhibition at 50 µM in assay [3] was 84%.
For `CCCc1c(OCc2ccccc2C(=O)O)ccc(C(C)=O)c1O`, in assay [4], the inhibition entry was “Not statistically significant”. The molecule further yielded an inhibition at 100 µM in assay [5] of 91%.
With `CCCc1c(OCc2ccc(C(=O)O)cc2OC)ccc(C(=O)OC)c1O`, in [6], the Kb came out at 3180 nM. Further, the inhibition at 5 µM in [1] is 52%. For the same molecule, in [7], the Protection came out at 29%.
As for `CCCc1c(OCCC[S+]([O-])CC(=O)O)ccc(C(C)=O)c1O` (stereo unspecified), in [4], the inhibition result was “Not statistically significant”.
Take `CCCc1c(OCc2cccc(/C=C/C(=O)O)c2)ccc(C(C)=O)c1O`: the Kb in assay [6] was found to be 630 nM. Besides, in assay [8], the Protection turned out to be 19%. Also, in [9], 4 µM produced 66% inhibition. This molecule also showed an inhibition at 1 µM in [10] of 41%.
In turn, `CCCc1c(OCCCSCC(=O)O)ccc(C(C)=O)c1O` returned an inhibition at 10 µM in assay [11] of 62%. Also, the inhibition at 100 µM in assay [5] turned out to be 100%.
For `CCCc1c(OCc2ccc(C(=O)O)cc2OC)ccc(CCC(=O)O)c1O`, the inhibition result in assay [12] is “Not statistically significant”.
Regarding `CCCc1c(OCc2ccc(C(=O)O)cc2OC)ccc(C(=O)CC)c1O`, in [13], the inhibition entry is “Not statistically significant”. In [14], this molecule registered an inhibition at 10 µM of 97%. The molecule further yielded an inhibition at 5 µM in assay [1] of 73%.
Molecule `CCCc1c(OCc2cc(/C=C\C(=O)O)ccc2OC)ccc(C(C)=O)c1O` showed an inhibition at 10 µM in assay [11] of 28%. This molecule also displayed an inhibition at 1 µM in [10] of 14%.
Consider `CCCc1c(OCc2ccc(-c3nn[nH]n3)cc2OC)ccc(C(C)=O)c1O`, for which, in assay [15], the inhibition at 3.3 µM worked out at 45%. Further, the inhibition entry in assay [16] is “Not statistically significant”.
Take `CCCc1c(OCc2ccccc2-c2nn[nH]n2)ccc(C(C)=O)c1O`: in assay [17], the inhibition result is “Not statistically significant”.
`CCCc1c(OCc2ccc(NC(=O)c3ccccc3C(=O)O)cc2)ccc(C(C)=O)c1O`: the inhibition at 1 µM in [10] was 49%.
Take `CCCc1c(OCc2ccc(C(=O)O)cc2OC)ccc(C(=O)c2ccccc2)c1O`: the inhibition at 50 µM in assay [18] stood at 20%. In addition, in [17], the inhibition entry was “Not statistically significant”.
For the molecule `CCCc1c(OCc2ccc(C(=O)O)cc2OC)ccc(C(=O)O)c1O`, in assay [19], the inhibition result is “Not statistically significant”.
With `CCCCCCc1c(OCc2ccc(C(=O)O)cc2OC)ccc(C(C)=O)c1O`, the inhibition entry in [20] was “Not statistically significant”.
For the molecule `CCCc1c(OCc2ccc(C(=O)Nc3nn[nH]n3)cc2OC)ccc(C(C)=O)c1O`, the inhibition at 3.3 µM in assay [15] worked out at 43%.
`CCCc1c(OCc2ccc(C(=O)O)cc2OC)ccc(C(C)=O)c1N`: in assay [21], the inhibition result was “Not statistically significant”. In [11], this molecule yielded an inhibition at 10 µM of 43%.
In assay [11], `CCCc1c(OCc2cccc(C(=O)O)c2)ccc(C(C)=O)c1O` returned an inhibition at 10 µM of 50%. The inhibition at 100 µM in assay [5] was 100%.
`CCCc1c(OCC(O)CNC(CS)C(=O)NCC(=O)O)ccc(C(C)=O)c1O` (stereo unspecified) registered an inhibition at 100 µM in assay [5] of 33%.
`CCCc1c(OCc2ccc(C(=O)O)cc2OC)ccc(C=O)c1O` returned an inhibition at 10 µM in [22] of 54%.
